Calls of active or inactive are those of the source. The rule behind the calls is not given here.
Columns and labels:
[1] = Antioxidant activity assessed as inhibition of superoxide anion generation at 200 ug/mL after 30 mins by NBT reduction assay relative to control; type: functional
In short: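 Superoxide was generated by xanthine, xanthine oxidase (0.04 U) and nitroblue tetrazolium in 100 mM phosphate buffer pH 8.2, with or without agent at 200 µg/ml, for 30 min at 37 °C. Stopped with glacial acetic acid; formazan read at 560 nm, and % inhibition derived using ε 7.2 × 10³ M⁻¹cm⁻¹.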

Rattus norvegicus [2] = test: Antihyperlipidemic activity in Charles-Foster rat assessed as reversal of triton-induced decrease in HDL level at 100 mg/kg, po after 18 hrs; type: functional, organism-based; design: dose 100 mg/kg
In short: (§1)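 Triton WR-1339 (400 mg/kg i.p.) hyperlipidemic male Charles Foster rats dosed 100 mg/kg p.o. for 18 h, 6/group. Serum was fractionated into VLDL, LDL and HDL by polyanionic precipitation and lipoprotein cholesterol measured. Mean ± SD; Student's t-test against triton group.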

Rattus norvegicus [3] = test: Antihyperlipidemic activity in Charles-Foster rat assessed as reversal of triton-induced increase in LDL level at 100 mg/kg, po after 18 hrs; type: functional, organism-based; design: dose 100 mg/kg; in short: as §1
Rattus norvegicus [4] = test: Antihyperlipidemic activity in Charles-Foster rat assessed as reversal of triton-induced increase in plasma triglyceride level at 100 mg/kg, po after 18 hrs relative to triton-treated control; type: functional
In short: (§2)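 Male adult Charles Foster rats (200-225 g), 6 per group; triton WR-1339 400 mg/kg i.p. plus oral test agent in 0.2% gum acacia suspension, given together, diet withdrawn. After 18 h, retro-orbital EDTA blood was centrifuged 2500 g, 4 °C, 10 min; plasma was diluted 1:3 in saline and TC, PL and TG were assayed enzymatically (mg/dl). Mean ± SD; Student's t-test.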

Rattus norvegicus [5] = test: Antihyperlipidemic activity in Charles-Foster rat assessed as reversal of triton-induced increase in plasma triglyceride level at 50 mg/kg, po after 18 hrs relative to triton-treated control; type: functional
In short: (§3)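 Dose-response in triton WR-1339 (400 mg/kg i.p.) hyperlipidemic male Charles Foster rats given oral agent at 50, 100 or 150 mg/kg in gum acacia suspension for 18 h, 6 rats/group. Plasma TC, PL and TG were measured enzymatically. Pooled data as mean ± SD; triton versus triton-plus-agent groups compared by t-test.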

Rattus norvegicus [6] = test: Antihyperlipidemic activity in Charles-Foster rat assessed as reversal of triton-induced increase in plasma phospholipid level at 50 mg/kg, po after 18 hrs relative to triton-treated control; type: functional; in short: as §3
Rattus norvegicus [7] = test: Antihyperlipidemic activity in Charles-Foster rat assessed as reversal of triton-induced increase in plasma phospholipid level at 100 mg/kg, po after 18 hrs relative to control; type: functional; in short: as §2
Rattus norvegicus [8] = test: Antihyperlipidemic activity in Charles-Foster rat assessed as post heparin lipolytic activity at 100 mg/kg, po after 18 hrs by spectrophotometric analysis relative to triton-treated control; type: functional
In short: (§4)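 Male adult Charles Foster rats (200-225 g), 6 per group. Triton WR-1339 400 mg/kg i.p.; test agent 100 mg/kg p.o. as gum acacia (0.2% w/v) suspension in water, given simultaneously, diet withdrawn; vehicle to control and triton groups. At 18 h under thiopentone (50 mg/kg), retro-orbital blood collected into EDTA and plasma separated. Post-heparin lipolytic activity read spectrophotometrically as nmol free fatty acid/h/ml plasma; mean ± SD; Student's t-test.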

Rattus norvegicus [9] = test: Antihyperlipidemic activity in Charles-Foster rat assessed as reversal of triton-induced increase in plasma total cholesterol level at 50 mg/kg, po after 18 hrs relative to triton-treated control; type: functional; in short: as §3
Rattus norvegicus [10] = test: Antihyperlipidemic activity in Charles-Foster rat assessed as reversal of triton-induced increase in plasma phospholipid level at 100 mg/kg, po after 18 hrs relative to triton-treated control; type: functional; in short: as §2
Rattus norvegicus [11] = test: Antihyperlipidemic activity in triton-induced Charles-Foster rat assessed as increase in plasma lecithin cholesterol acyltransferase activity at 100 mg/kg, po after 18 hrs by colorimetric assay; type: functional, organism-based; design: dose 100 mg/kg
Rattus norvegicus [12] = test: Antihyperlipidemic activity in Charles-Foster rat assessed as reversal of triton-induced increase in plasma total cholesterol level at 100 mg/kg, po after 18 hrs relative to triton-treated control; type: functional; in short: as §2
Rattus norvegicus [13] = test: Antihyperlipidemic activity in Charles-Foster rat assessed as reversal of triton-induced increase in plasma triglyceride level at 100 mg/kg, po after 18 hrs relative to control; type: functional; in short: as §2
Rattus norvegicus [14] = test: Antihyperlipidemic activity in Charles-Foster rat assessed as reversal of triton-induced increase in plasma phospholipid level at 150 mg/kg, po after 18 hrs relative to triton-treated control; type: functional; in short: as §3
Rattus norvegicus [15] = test: Antihyperlipidemic activity in Charles-Foster rat assessed as reversal of triton-induced increase in plasma triglyceride level at 150 mg/kg, po after 18 hrs relative to triton-treated control; type: functional; in short: as §3
Rattus norvegicus [16] = test: Antihyperlipidemic activity in Charles-Foster rat assessed as reversal of triton-induced increase in plasma total cholesterol level at 100 mg/kg, po after 18 hrs relative to control; type: functional; in short: as §2
Rattus norvegicus [17] = test: Antihyperlipidemic activity in Charles-Foster rat assessed as reversal of triton-induced increase in VLDL level at 100 mg/kg, po after 18 hrs; type: functional, organism-based; design: dose 100 mg/kg; in short: as §1
Rattus norvegicus [18] = test: Antihyperlipidemic activity in Charles-Foster rat assessed as reversal of triton-induced increase in plasma total cholesterol level at 150 mg/kg, po after 18 hrs relative to triton-treated control; type: functional; in short: as §3
Rattus norvegicus [19] = test: Antihyperlipidemic activity in Charles-Foster rat assessed as post heparin lipolytic activity at 100 mg/kg, po after 18 hrs by spectrophotometric analysis relative to control; type: functional; in short: as §4
Rattus norvegicus [20] = test: Antihyperlipidemic activity in po dosed Charles-Foster rat assessed as reversal of triton-induced increase in plasma triglyceride level after 18 hrs; type: functional, organism-based; in short: as §2
Rattus norvegicus [21] = test: Antihyperlipidemic activity in po dosed Charles-Foster rat assessed as reversal of triton-induced increase in plasma phospholipid level after 18 hrs; type: functional, organism-based; in short: as §2
[22] = Antioxidant activity assessed as inhibition of hydroxyl radical generation at 200 ug/mL after 90 mins by spectrophotometric analysis relative to control; type: functional
In short: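 Hydroxyl radicals were generated non-enzymically from deoxyribose (2.8 mM), FeSO4 (2 mM), sodium ascorbate (2.0 mM) and H2O2 (2.8 mM) in KH2PO4 buffer pH 7.4, 2.5 mL final, with or without agent at 200 µg/ml, for 90 min at 37 °C. MDA was read spectrophotometrically by the thiobarbituric acid method against reference samples and reagent blanks.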

Rattus norvegicus [23] = test: Antihyperlipidemic activity in po dosed Charles-Foster rat assessed as reversal of triton-induced increase in plasma total cholesterol level after 18 hrs; type: functional, organism-based; in short: as §2
[24] = Antioxidant activity assessed as inhibition of microsomal lipid peroxidation at 200 ug/mL by spectrophotometric analysis relative to control; type: functional

Question: With `Oc1ncnc2[nH]ncc12` as the molecule, how does the inhibition [1] read?
Answer: 51%

Question: Which results are given for `COc1ccc(C(=O)c2cc3cc(C(c4c[nH]c5ccc(OC)cc45)c4c[nH]c5ccc(OC)cc45)cc(C(C)(C)C)c3o2)cc1`?
Answer: Activity (Rattus norvegicus [2]): Active; Activity (Rattus norvegicus [3]): Active; Activity (Rattus norvegicus [4]): -23%; Activity (Rattus norvegicus [5]): -21%; Activity (Rattus norvegicus [6]): -20%; Activity (Rattus norvegicus [7]): 159.29 mg/dL; Activity (Rattus norvegicus [8]): 17%; Activity (Rattus norvegicus [9]): -20%; Activity (Rattus norvegicus [10]): -23%; Activity (Rattus norvegicus [11]): Active; Activity (Rattus norvegicus [12]): -24%; Activity (Rattus norvegicus [13]): 166.4 mg/dL; Activity (Rattus norvegicus [14]): -23%; Activity (Rattus norvegicus [15]): -24%; Activity (Rattus norvegicus [16]): 139.99 mg/dL; Activity (Rattus norvegicus [17]): Active; Activity (Rattus norvegicus [18]): -27%; Activity (Rattus norvegicus [19]): 15.45 nmol/h/mL

Question: Which inhibition [1] does the source give for `CCc1cc(C(c2c[nH]c3ccc(OC)cc23)c2c[nH]c3ccc(OC)cc23)cc2cc(C(=O)c3ccc(OC)cc3)oc12` here?
Answer: 31%

Question: What about the Activity (Rattus norvegicus [20]) of the same molecule?
Answer: Dose-dependent effect

Question: And the Activity (Rattus norvegicus [2])?
Answer: Active

Question: And the Activity (Rattus norvegicus [3])?
Answer: Active

Question: What about the Activity (Rattus norvegicus [4]) of the same molecule?
Answer: -28%

Question: And the Activity (Rattus norvegicus [5])?
Answer: -20%

Question: And the Activity (Rattus norvegicus [21])?
Answer: Dose-dependent effect

Question: What about the Activity (Rattus norvegicus [6]) of the same molecule?
Answer: -20%

Question: What about the Activity (Rattus norvegicus [7]) of the same molecule?
Answer: 146.88 mg/dL

Question: What about the inhibition [22] of the same molecule?
Answer: 27%

Question: And the Activity (Rattus norvegicus [8])?
Answer: 18%

Question: And the Activity (Rattus norvegicus [9])?
Answer: -22%

Question: What about the Activity (Rattus norvegicus [10]) of the same molecule?
Answer: -29%

Question: And the Activity (Rattus norvegicus [11])?
Answer: Active

Question: What about the Activity (Rattus norvegicus [12]) of the same molecule?
Answer: -28%

Question: What about the Activity (Rattus norvegicus [13]) of the same molecule?
Answer: 155.59 mg/dL

Question: And the Activity (Rattus norvegicus [23])?
Answer: Dose-dependent effect

Question: And the Activity (Rattus norvegicus [14])?
Answer: -29%

Question: And the Activity (Rattus norvegicus [15])?
Answer: -30%

Question: What about the Activity (Rattus norvegicus [16]) of the same molecule?
Answer: 132.63 mg/dL

Question: And the inhibition [24]?
Answer: 32%

Question: And the Activity (Rattus norvegicus [17])?
Answer: Active

Question: What about the Activity (Rattus norvegicus [18]) of the same molecule?
Answer: -29%

Question: What about the Activity (Rattus norvegicus [19]) of the same molecule?
Answer: 15.58 nmol/h/mL

Question: For `Cc1c(C)c2c(c(C)c1O)CC[C@@](C)(CCC[C@H](C)CCC[C@H](C)CCCC(C)C)O2`, which inhibition [22] is on record?
Answer: 49%

Question: And the inhibition [24]?
Answer: 52%

Question: Which results are given for `Cc1ccc(C)c(OCCCC(C)(C)C(=O)O)c1` [GEMFIBROZIL]?
Answer: Activity (Rattus norvegicus [4]): -34%; Activity (Rattus norvegicus [7]): 134.47 mg/dL; Activity (Rattus norvegicus [8]): 20%; Activity (Rattus norvegicus [10]): -35%; Activity (Rattus norvegicus [11]): Active; Activity (Rattus norvegicus [12]): -34%; Activity (Rattus norvegicus [13]): 142.63 mg/dL; Activity (Rattus norvegicus [16]): 121.57 mg/dL; Activity (Rattus norvegicus [19]): 15.85 nmol/h/mL

Question: Which Activity (Rattus norvegicus [4]) does the source give for `CC(C)c1cc(C(c2c[nH]c3ccccc23)c2c[nH]c3ccccc23)cc2cc(C(=O)c3ccc(Cl)cc3)oc12` here?
Answer: -10%

Question: What about the Activity (Rattus norvegicus [7]) of the same molecule?
Answer: 186.19 mg/dL

Question: What about the Activity (Rattus norvegicus [8]) of the same molecule?
Answer: 4%

Question: What about the Activity (Rattus norvegicus [10]) of the same molecule?
Answer: -10%

Question: And the Activity (Rattus norvegicus [12])?
Answer: -12%

Question: What about the Activity (Rattus norvegicus [13]) of the same molecule?
Answer: 194.4 mg/dL

Question: And the Activity (Rattus norvegicus [16])?
Answer: 162.1 mg/dL

Question: And the Activity (Rattus norvegicus [19])?
Answer: 13.77 nmol/h/mL
